Calls of active or inactive are those of the source. The rule behind the calls is not given here.
How the values were obtained:
[1] = target: T1, Antigen-presenting glycoprotein CD1d (Mus musculus) (UniProt P11609+P11610); assay: Binding affinity to CD1d in C57BL/6 mouse HMNC cells assessed as iNKT cells stimulation by measuring Th1-type cytokine, IFNgamma production at 25 nM incubated for 72 hrs by ELISA; format: cell-based
How it was run: (§1)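 Primary murine hepatic mononuclear cells (HMNCs), which contain iNKT cells, were incubated with each glycolipid at 25 nM for 72 h. Cytokines released into the medium were quantified by ELISA, with α-GalCer as positive control.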

[2] = target: T1, Antigen-presenting glycoprotein CD1d (Mus musculus); assay: Covalent binding affinity to mouse CD1d at 10 equivalent incubated for 3 hrs by coomassie blue staining based SDS-PAGE analysis; format: protein assay
How it was run: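 CD1d protein was incubated with each ligand under several reported or modified conditions. Samples were then denatured and resolved by SDS-PAGE. Gels were stained with Coomassie blue to look for covalent CD1d–ligand adduct bands alongside intact protein.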

[3] = target: T1, Antigen-presenting glycoprotein CD1d (Mus musculus); assay: Binding affinity to CD1d in C57BL/6 mouse HMNC cells assessed as iNKT cells stimulation by measuring increase in Th2-type cytokine, IL-4 production at 25 nM incubated for 72 hrs by ELISA; format: cell-based; how it was run: as §1
[4] = target: T1, Antigen-presenting glycoprotein CD1d (Mus musculus); assay: Binding affinity to CD1d in C57BL/6 mouse HMNC cells assessed as iNKT cells stimulation by measuring increase in IL-2 production at 25 nM incubated for 72 hrs by ELISA; format: cell-based; how it was run: as §1
[5] = target: T1, Antigen-presenting glycoprotein CD1d (Mus musculus); assay: Covalent binding affinity to mouse CD1d at 5 equivalent incubated in DBPS buffer without tween 20 for 3 hrs by MALDI-TOF analysis; format: protein assay
How it was run: (§2)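 Samples of CD1d protein incubated with each ligand were analysed by MALDI-TOF mass spectrometry. The aim was to detect covalent conjugates formed between a CD1d cysteine and the ligand's α-fluorocarbonyl group.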

[6] = target: T1, Antigen-presenting glycoprotein CD1d (Mus musculus); assay: Covalent binding affinity to mouse CD1d at 5 equivalent incubated in DBPS buffer with tween 20 for 3 hrs by MALDI-TOF analysis; format: protein assay; how it was run: as §2
[7] = target: T1, Antigen-presenting glycoprotein CD1d (Mus musculus); assay: Covalent binding affinity to mouse CD1d at 14.6 equivalent incubated in tris buffer with tween 20 at pH 7.5 to 8 for 16 hrs by MALDI-TOF MS analysis; format: protein assay; how it was run: as §2
[8] = target: T1, Antigen-presenting glycoprotein CD1d (Mus musculus); assay: Covalent binding affinity to mouse CD1d at 14.6 equivalent incubated in tris buffer without tween 20 at pH 7.5 to 8 for 16 hrs by MALDI-TOF MS analysis; format: protein assay; how it was run: as §2
[9] = target: T1, Antigen-presenting glycoprotein CD1d (Mus musculus); assay: Binding affinity to CD1d in C57BL/6 mouse HMNC cells assessed as iNKT cells stimulation by measuring increase in ratio of IL-4 to IFNgamma (IL-4/IFNgamma) level at 25 nM incubated for 72 hrs by ELISA; format: cell-based
[10] = target: T1, Antigen-presenting glycoprotein CD1d (Mus musculus); assay: Binding affinity to CD1d in C57BL/6 mouse HMNC cells assessed as iNKT cells stimulation by measuring increase in IL17 production at 25 nM incubated for 72 hrs by ELISA; format: cell-based; how it was run: as §1

| SMILES | Activity [1] | Activity [2] | Activity [3] | Activity [4] | Activity [5] | Activity [6] | Activity [7] | Activity [8] | Activity [9] | Activity [10] |
| --- | --- | --- | --- | --- | --- | --- | --- | --- | --- | --- |
| CCCCCCCCCCCCCC[C@@H](O)[C@@H](O)[C@H](CO[C@H]1O[C@H](CO)[C@H](O)[C@H](O)[C@H]1O)NC(=O)CCCCCCCCCCCCCCCCC(=O)CF | inactive | inactive | Active | Active | inactive | inactive |  |  |  |  |
| CCCCCCCCCCCCCC[C@@H](O)[C@@H](O)[C@H](CO[C@H]1O[C@H](CO)[C@H](O)[C@H](O)[C@H]1O)NC(=O)CCCCCCCCCCCCCCCCCCCCC(=O)CF | inactive | inactive | Active | Active | inactive | inactive | inactive | inactive | Active | Active |
| CCCCCCCCCCCCCCCCCCCCCCCCCC(=O)N[C@@H](CO[C@H]1O[C@H](CO)[C@H](O)[C@H](O)[C@H]1O)[C@H](O)[C@H](O)CCCCCCCCCCCCCC |  |  | Active | Active |  |  |  |  |  | Active |
| CCCCCCCCCCCCCCCCCCCCCCCC(=O)N[C@@H](CO[C@H]1O[C@H](CO)[C@H](O)[C@H](O)[C@H]1O)[C@H](O)[C@H](O)CCCCC | inactive |  | inactive |  |  |  |  |  | Active |  |
| CCCCCCCCCCCCCC[C@@H](O)[C@@H](O)[C@H](CO[C@H]1O[C@H](CO)[C@H](O)[C@H](O)[C@H]1O)NC(=O)CCCCCCCCCCCCCCCCCCC(=O)CF | inactive | inactive | Active | Active | inactive | inactive |  |  | Active | Active |
| CCCCCCCCCCCCCC[C@@H](O)[C@@H](O)[C@H](CO[C@H]1O[C@H](CO)[C@H](O)[C@H](O)[C@H]1O)NC(=O)CCCCCCCCCCCCCCCCCC(=O)CF | inactive | inactive | Active | Active | inactive | inactive |  |  | Active |  |
| CCCCCCCCCCCCCC[C@@H](O)[C@@H](O)[C@H](CO[C@H]1O[C@H](CO)[C@H](O)[C@H](O)[C@H]1O)NC(=O)CCCCCCCCCCCCCCCCCCCC(=O)CF | inactive | inactive | Active | Active | inactive | inactive |  |  | Active | Active |

From ChEMBL document CHEMBL4304754, “Development of α-GalCer Analogues with an α-Fluorocarbonyl Moiety as Th2-Selective Ligands of CD1d” (ACS Med Chem Lett, 2019)
